Measured values collected from several papers.
Compare with care: the assays were run in different laboratories.
Target: Phosphatidylinositol 4,5-bisphosphate 3-kinase catalytic subunit beta isoform (PIK3CB, Homo sapiens, UniProt P42338)

CC1CCCN1c1nccc(-c2cnn3ncccc23)n1 (centres unmarked)
remaining binding (binding; 1 µM): 100%

CN(c1ccnc(CNc2nc(Nc3ccc4c(c3)CC(=O)N4)ncc2C(F)(F)F)n1)S(C)(=O)=O
remaining binding (cell-free assay; competition with immobilised ligand; 1 µM): 100%

N[C@@H]1CCN(c2nccc(-c3cnn4ncccc34)n2)C1
remaining binding (binding; 1 µM): 100%

C[C@@H](c1ccc(-n2cnc3c(N)ncnc32)cc1)N1CCc2nn(C)c(Cc3ccccc3)c2C1=O
remaining binding (binding; competition with immobilised ligand; 0.1 µM): 99%

O=C(c1ccc(Nc2nccc(-c3cc4ccccc4s3)n2)cc1)N1CCC(N2CCCC2)CC1
remaining binding (binding; competition with immobilised ligand; 1 µM): 86%

Nc1ncc2c(n1)-c1c([nH]c3ccc(C#CC4CC4)cc13)CCCC2
remaining binding (binding; competition with immobilised ligand; 1 µM): 100%

CCN1CCN(Cc2ccc(C(=O)Nc3ccc(C)c(Oc4ccc5c(c4)CC(=O)N5)c3)cc2C(F)(F)F)CC1
remaining binding (binding; competition with immobilised ligand; 1 µM): 100%

c1cnn2ncc(-c3ccnc(N4CCC45COC5)n3)c2c1
remaining binding (binding; 1 µM): 62%

COc1cnc(Nc2cccc(S(N)(=O)=O)c2)nc1N1CCN(c2ccccc2)CC1
remaining binding (binding; competition with immobilised ligand; 1 µM): 86%

O=C(c1ccc(Nc2ncc(Cl)c(-c3ccc(Cl)s3)n2)cc1)N1CCC(N2CCCC2)CC1
remaining binding (binding; competition with immobilised ligand; 1 µM): 100%

COc1ccc2c(O[C@@H]3C[C@H]4C(=O)N[C@]5(C(=O)O)CC5/C=C\CCCCC[C@H](NC(=O)OC5CCCC5)C(=O)N4C3)cc(-c3csc(NC(=O)C(C)C)n3)nc2c1C (some centres unmarked)
remaining binding (cell-free assay; competition with immobilised ligand; 1 µM): 62%

CN(c1nccc(-c2cnn3ncccc23)n1)C1CC1
remaining binding (binding; 1 µM): 100%

Cc1cc(NC(=O)c2cccc(S(F)(F)(F)(F)F)c2)cc(-n2ccn3nc(-c4cccnc4)cc23)c1
remaining binding (cell-free assay; competition with immobilised ligand; 1 µM): 100%

O=C(NCCCN1CCOCC1)c1ccc(Nc2nccc(-c3cc4ccccc4s3)n2)cc1
remaining binding (binding; competition with immobilised ligand; 1 µM): 100%

C[C@@H]1CN(c2cc(-c3n[nH]c4ccc(OC5(C)CC5)cc34)ncn2)C[C@H](C)O1
remaining binding (cell-free assay; competition with immobilised ligand; 0.1 µM): 59%

O=C(NCC1CCOCC1)c1n[nH]cc1NC(=O)c1c(F)cccc1F
remaining binding (binding; competition with immobilised ligand; 1 µM): 91%

CNCc1ccccc1-c1csc([C@H](C)Nc2nc(C)nc3cc(OC)c(OC)cc23)c1
remaining binding (cell-free assay; competition with immobilised ligand; 1 µM): 89%

C=CC(=O)N1CCC(C(=O)NCC(=O)N2CCN(c3nc(-c4cnc(N)nc4C(F)F)nc(N4CCOCC4)n3)CC2)CC1
remaining binding (binding; competition with immobilised ligand; 1 µM): 0.05%

O=C(NCc1ncc(C(F)(F)F)cc1Cl)c1ccc2c(c1)C1(CCS(=O)(=O)CC1)[C@H](C1CC1)N2S(=O)(=O)c1ccc(F)cc1
remaining binding (cell-free assay; competition with immobilised ligand; 1 µM): 68%

CN(C)c1nccc(-c2cnn3ncccc23)n1
remaining binding (binding; 1 µM): 50%
